Source: PubChem
This is a sample that favours compounds with a hit; in the whole collection about 1.8% have one here.
STAT3 blocker – inhibitors of IL-6 induced STAT3 signaling. U3A cells, IL-6 STAT3-luciferase reporter, luminescence; host cell line lacks STAT1. inhibition, % at 5.5 µM. 190,000 tested, 0.89% active;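 active means inhibition above the mean inhibition across all screened compounds plus 3 SD, cut at about 44% in these data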;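 further: 0% = DMSO only wells and 100% = 100 µM nifuroxazide control wells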
STAT3 act – increases IL-6 driven STAT3 reporter signal | 190,000 tested, 0.91% active | AID 871 | activation (% of control), % at 5.6 µM | U3A cells, IL-6 STAT3-luciferase reporter, luminescence; 100% = signal with IL-6 EC80 alone;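 active means activation above the screen-wide mean of compound activation plus 3 SD, cut at about 130% in these data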;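 further: 0% = background luminescence of wells with medium and substrate only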
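Material: STAT3-luciferase reporter U3A cells; Probe or stimulus: IL-6 (33 ng/mL); Incubation: compound pre-incubation 1 h before IL-6, then 6 h stimulation at 37 °C; Technique: luminescence from STAT3-driven luciferase reporter; Evaluation: % activation versus median of IL-6-stimulated wells; Controls: IL-6-only high control.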
PPC-1+TRAIL kill – kills PPC-1 cancer cells in the presence of TRAIL | PPC-1 cells + TRAIL, ATPLite viability luminescence | cell killing (% activity), % at 4 µM or 5 µM | 220,000 tested, 0.41% active | AID 1443;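 active means cell killing above 50% in the first pass at 4 µM, then a duplicate retest at 5 µM averaging 50% or more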;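 further: plate controls were cells with TRAIL plus DMSO for no effect and medium-only wells lacking cells for full effect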
TRAIL sens C8 – sensitizes caspase-8 expressing cells to TRAIL; NB7+C8 cells + TRAIL, ATPlite viability luminescence; inhibition (viability loss, TRAIL sensitization), % at 10 µM; 360,000 tested, 1% active; AID 624354;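 active means compounds causing at least 50% loss of cell viability in the single-dose screen, relative to plate controls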
STAT1 inh – reduces IFN-gamma driven STAT1 reporter signal. NIH 3T3 STAT1-luciferase reporter, luminescence. inhibition, % at 5.5 µM. 200,000 tested, 0.35% active. AID 920;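 active means inhibition above a set limit, the mean inhibition across all tested compounds plus 3 SD, cut at about 34% in these data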;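 further: 0% = IFN-gamma with DMSO and 100% = IFN-gamma with 300 µM nifuroxazide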
Starred values were filed as active, the others as inactive.

How did O=c1[nH]c(=S)[nH]c2c1C(c1ccc(F)cc1)OC(CCOCc1ccccc1)C2 (stereo not given) do in these assays?
TRAIL sens C8: -0.1

What do the screens show for `COc1cc2nc(Cl)nc(N3CCCCC3)c2cc1OC`?
STAT3 blocker: 11.0; STAT3 act: 97.6; TRAIL sens C8: -8.7; STAT1 inh: -4.9

Results for COC(=O)C1=C(C(=O)OC)[C@]2([C@H]3CCCCN[C@@H](Cc4ccccc4)C(=O)N3Cc3ccccc3)C=C[C@H]1O2 ?
TRAIL sens C8: 8.4

What do the screens show for `COc1ccc(/C=C2\CCC(C3CCCC3)C2=O)c(OC)c1OC` (stereo not given)?
TRAIL sens C8: 4.0

What do the screens show for `COc1ccc(CN2C(=O)CSCC2(C)C(=O)NCc2ccccc2)cc1` (stereo not given)?
TRAIL sens C8: 2.7

Results for COc1ccc2c(=O)c(-c3ccc(C)cc3)c(-c3ccccc3)oc2c1 ?
TRAIL sens C8: 16.3

How did O=C(NCC1CCCCC1)c1csc([C@@H]2O[C@H](CO)[C@H](O)[C@H](O)[C@H]2O)n1 do in these assays?
TRAIL sens C8: -10.3

How did COc1cc(C)c(Br)cc1S(=O)(=O)NCc1cccs1 do in these assays?
TRAIL sens C8: 5.9

What do the screens show for `COC(=O)CSc1nnc(NC(=O)/C=C\c2ccc3c(c2)OCO3)s1`?
STAT3 blocker: 10.8; STAT3 act: 92.6; PPC-1+TRAIL kill: 33.3; TRAIL sens C8: 53.0*; STAT1 inh: -0.5

Results for COc1cccc(-c2cnc(C(O)c3ccc(C)c(F)c3)[nH]2)c1 (stereo not given) ?
TRAIL sens C8: -0.2

What do the screens show for `CC(OC(=O)c1cccc(-n2cnnn2)c1)C(=O)NCc1ccccc1` (stereo not given)?
TRAIL sens C8: 10.2

How did CN=c1scc(-c2cccs2)n1/N=C/c1ccccc1O do in these assays?
STAT3 blocker: 107.3*; STAT3 act: 9.2; PPC-1+TRAIL kill: 74.0*; TRAIL sens C8: 93.6*; STAT1 inh: 47.0*

Results for CCc1ccc(/C=C2\SC(=S)N(CCCC(=O)N3CCN(C)CC3)C2=O)cc1 ?
TRAIL sens C8: 86.9*

How did CNCCNC[C@H](Cc1cccc2ccccc12)NCCc1ccccc1 do in these assays?
TRAIL sens C8: -9.7

Results for O=C(OCCC12CC3CC(CC(C3)C1)C2)c1ccc(NCc2cc(O)ccc2O)cc1 ?
TRAIL sens C8: 91.7*

How did Cc1cc(C2=NNC(=NC3CC3)SC2)c(C)n1Cc1ccco1 do in these assays?
STAT3 blocker: 84.6*; STAT3 act: 29.0; PPC-1+TRAIL kill: -5.3; TRAIL sens C8: 31.7; STAT1 inh: 52.1*

Results for CN=c1scc(-c2cccs2)n1/N=C/c1ccc(O)c(O)c1O ?
STAT3 blocker: 44.6*; STAT3 act: 63.6; PPC-1+TRAIL kill: 38.3; TRAIL sens C8: 90.8*; STAT1 inh: 46.6*

What do the screens show for `Cc1nn(-c2ccccc2)c(Cl)c1/C=N/Nc1ccc(Cl)c(C(=O)O)c1`?
STAT3 blocker: 43.9*; STAT3 act: 62.6; PPC-1+TRAIL kill: 51.8*; TRAIL sens C8: 49.9; STAT1 inh: 42.1*

What do the screens show for `CN1OC[C@@H]2CN(C(=O)Nc3ccccc3)[C@H](c3ccc(N4CCCCC4)cc3)C[C@@H]21`?
TRAIL sens C8: -12.4

Results for Cc1ccc(C(=O)Nc2nc3ccccc3c(=O)s2)cc1 ?
STAT3 blocker: 21.4; STAT3 act: 84.8; PPC-1+TRAIL kill: 39.5; TRAIL sens C8: 61.0*; STAT1 inh: -27.6

Results for Cc1ccc(C(=O)NCCN2CCC(n3c(=O)[nH]c4ccccc43)CC2)cc1F ?
TRAIL sens C8: 6.2

How did N#C/C(=C(/O)c1ccc([N+](=O)[O-])s1)c1nc2ccccc2[nH]1 do in these assays?
PPC-1+TRAIL kill: 26.0; TRAIL sens C8: 44.2*

How did COc1ccc(C(=O)NCCN(C)C)c2nc3ccccc3cc12 do in these assays?
TRAIL sens C8: 51.3*

What do the screens show for `Cn1c(SCCCC(=O)c2ccc(F)cc2)nnc1-c1ccncc1`?
STAT3 blocker: 6.5; STAT3 act: 97.7; PPC-1+TRAIL kill: 17.1; TRAIL sens C8: 3.2; STAT1 inh: -3.0

Results for COC(=O)c1cc2c(=O)n3ccccc3nc2n(C(C)C)c1=N ?
STAT3 blocker: -38.6; STAT3 act: 136.0*; STAT1 inh: -4.0

What do the screens show for `Cc1ccc(C(=O)c2no[n+]([O-])c2C(=O)c2ccc(C)cc2)cc1`?
STAT3 blocker: -6.4; STAT3 act: 109.0; PPC-1+TRAIL kill: 10.1; TRAIL sens C8: 93.2*; STAT1 inh: -4.2

What do the screens show for `O=C(Oc1c(CN2CCOCC2)cc(Cl)c2cccnc12)c1ccccc1F`?
STAT3 blocker: 5.4; STAT3 act: 101.2; PPC-1+TRAIL kill: 23.4; TRAIL sens C8: 54.4*; STAT1 inh: 5.2

What do the screens show for `CCCn1c(CCNc2nc(-c3cccc(Br)c3)cs2)nc2ccccc21`?
TRAIL sens C8: 0.2

What do the screens show for `COc1ccc(-c2cc(C(=O)N3CCOCC3)no2)cc1`?
TRAIL sens C8: 51.4*

What do the screens show for `N#Cc1nc(-c2ccccc2)oc1N1CCC(C(N)=O)CC1`?
TRAIL sens C8: 0.8

Results for Cc1ccc(-c2nc(N/N=C/c3ccccc3[N+](=O)[O-])c3ccccc3n2)cc1 ?
STAT3 blocker: 25.0; STAT3 act: 87.0; PPC-1+TRAIL kill: 30.8; TRAIL sens C8: 89.0*; STAT1 inh: -26.1

How did Cc1ccc(S(=O)(=O)NCc2ccccn2)c(C)c1C do in these assays?
TRAIL sens C8: -4.6

Results for COc1ccc(-n2c(C)cc(/C=C3\C(=O)NN(c4ccccc4)C3=O)c2C)cc1 ?
STAT3 blocker: -10.1; STAT3 act: 109.1; PPC-1+TRAIL kill: 27.9; TRAIL sens C8: 12.4; STAT1 inh: -4.0

What do the screens show for `CCCCN(C(=O)CSCC(=O)Nc1ccc(C)cc1)c1c(N)n(CC(C)C)c(=O)[nH]c1=O`?
TRAIL sens C8: -0.7

How did C=CCOc1ccc(C2C(C(=O)c3cccs3)=C(O)C(=O)N2c2nnc(C)s2)cc1 (stereo not given) do in these assays?
STAT3 blocker: 2.2; STAT3 act: 97.8; TRAIL sens C8: -3.2; STAT1 inh: -2.1

What do the screens show for `CC12CCCCN1CCCc1c2[nH]c2ccccc12` (stereo not given)?
STAT3 blocker: -36.3; STAT3 act: 135.6*; PPC-1+TRAIL kill: 21.5; TRAIL sens C8: 5.0; STAT1 inh: -5.0

What do the screens show for `CC(=O)OCC(=O)Nc1ccc([N+](=O)[O-])cc1Cl`?
STAT3 blocker: 4.3; STAT3 act: 101.2; PPC-1+TRAIL kill: 13.0; TRAIL sens C8: -10.8; STAT1 inh: -4.0

Results for N#C/C(=C\Nc1ccc(Cl)cn1)S(=O)(=O)c1ccccc1 ?
PPC-1+TRAIL kill: 4.7; TRAIL sens C8: -25.0

What do the screens show for `CS(=O)(=O)c1nc(-c2cccs2)cc(C(F)(F)F)n1`?
STAT3 blocker: 12.6; STAT3 act: 89.5; PPC-1+TRAIL kill: -25.9; STAT1 inh: 50.0*

How did COc1ccc(-c2cn3cc(C(F)(F)F)cc(Cl)c3n2)cc1 do in these assays?
STAT3 blocker: -67.2; STAT3 act: 161.1*; PPC-1+TRAIL kill: 27.6; TRAIL sens C8: 38.6; STAT1 inh: -58.4
